Reference: paper PMC7925372 (Journal of thrombosis and haemostasis : JTH, 2021)
Where a chain is given by its changes, count along the chain named.

What was measured:
[1] = test system: warfarin-resistant rats; details: cited from earlier work
[2] = cited from earlier work
[3] = test system: VKD carboxylation in UBIAD1-knockout FIXgla-PC/HEK293 cells; assay: VKD carboxylation in UBIAD1-knockout FIXgla-PC/HEK293 reporter cells; type: cell-based, human; details: increasing concentrations, 24 hours
[4] = test system: VKD carboxylation of reporter-protein FIXgla-PC in FIXgla-PC/HEK293 cells; type: cell-based, human; details: 24 hours
In short: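 FIXgla-PC/HEK293 cells are HEK293 cells stably expressing protein C whose Gla domain is swapped for factor IX's. They were cultured 24 h with test compound, either fixed at 1 μM or at increasing concentrations, as carboxylation substrate. FIXgla-PC carboxylation efficiency was measured by ELISA directly on culture medium. Activity was expressed relative to vitamin K1 set at 100%. Background activity comes from residual K vitamins in fetal bovine serum.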

[5] = test system: GGCX; assay: In vitro vitamin K epoxidation activity assay with GGCX enriched microsomes; type: biochemical; details: FLEEL, FIX-propeptide, KH2, 100 μM compound
[6] = test system: VKD carboxylation of FIXgla-PC in FIXgla-PC/HEK293 cells; type: cell-based, human; details: 3 μM inhibitor, increasing concentrations of vitamin K1, 24 hours
[7] = test system: KO reductase (reduction of KO to vitamin K1); assay: HPLC-based KO reductase activity in GGCX-knockout HEK293 cells; type: cell-based, human; details: GGCX-knockout HEK293, 10 μM KO, 10 μM compound, 6 hours
In short: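 GGCX-knockout FIXgla-PC/HEK293 cells (CRISPR-Cas9) were incubated 6 h in medium with 10 μM KO, with or without 10 μM test compound; DMSO-treated cells served as control. K vitamins were extracted from the cells and analysed by reversed-phase HPLC. KO reductase activity was scored as vitamin K1 formed, with vitamin E acetate as standard.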

[8] = biological target: T1, VKOR W59R (Homo sapiens, UniProt Q9BQB6, W59R); assay: Inhibition potency of VKAs on VKOR mutation expressed in DGKO reporter cells; type: cell-based; details: read-out: IC50 ± standard deviation, 5 μM KO, 24 hours
T1 sequence (Q9BQB6 1-163 W59R): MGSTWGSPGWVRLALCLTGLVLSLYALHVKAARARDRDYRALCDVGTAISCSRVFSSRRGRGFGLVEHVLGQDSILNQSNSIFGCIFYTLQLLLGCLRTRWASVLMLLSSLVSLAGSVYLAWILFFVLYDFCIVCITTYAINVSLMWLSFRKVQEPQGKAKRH

[9] = biological target: T2, VKOR A26P (Homo sapiens, UniProt Q9BQB6, A26P); assay: as above; type: cell-based
T2 sequence (Q9BQB6 1-163 A26P): T1 sequence (Q9BQB6 1-163 W59R) with A26P, R59W

[10] = biological target: T3, VKOR L128R (Homo sapiens, UniProt Q9BQB6, L128R); assay: as above; type: cell-based; details: read-out: IC50 ± standard deviation, 5 μM KO, 24 hours
T3 sequence (Q9BQB6 1-163 L128R): T1 sequence (Q9BQB6 1-163 W59R) with R59W, L128R

[11] = test system: HEK293 reporter cells; assay: Cell viability assay in reporter cells; type: cell-based, human; details: corresponding concentrations of the carboxylation assay
[12] = test system: vitamin K reductase (DGKO reporter cells); type: cell-based, human; details: increasing concentrations
[13] = test system: vitamin K reductase; assay: HPLC-based vitamin K reductase activity; type: cell-based, human; details: DGKO cells, 10 μM vitamin K1, 10 μM compound, 6 hours
In short: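 Reporter cells lacking endogenous VKOR and VKORL (TALEN double knockout) were cultured 6 h with 10 μM vitamin K1, with or without 10 μM test compound; DMSO was the control. Cellular K vitamins were extracted for reversed-phase HPLC. Unstable KH2 was not measured; reduction was coupled to epoxidation, and activity was read as KO produced.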

[14] = test system: VKD carboxylation of FIXgla-PC in FIXgla-PC/HEK293 cells (KO as substrate); assay: Inhibition of VKD carboxylation in FIXgla-PC/HEK293 cells with 5 μM KO; type: cell-based, human
[15] = test system: wild-type VKOR; assay: Inhibition potency of VKAs on VKOR transiently expressed in DGKO reporter cells; type: cell-based, human
[16] = biological target: T4, VKOR F55A (Homo sapiens, UniProt Q9BQB6, F55A); assay: Inhibition potency of VKAs on VKOR mutation expressed in DGKO reporter cells; type: cell-based
T4 sequence (Q9BQB6 1-163 F55A): T1 sequence (Q9BQB6 1-163 W59R) with F55A, R59W

[17] = biological target: T5, VKOR Y139F (Homo sapiens, UniProt Q9BQB6, Y139F); assay: as above; type: cell-based; details: read-out: IC50 ± standard deviation, 5 μM KO, 24 hours
T5 sequence (Q9BQB6 1-163 Y139F): T1 sequence (Q9BQB6 1-163 W59R) with R59W, Y139F

[18] = test system: UBIAD1-dependent VKD carboxylation; type: cell-based, human; details: UBIAD1 transiently expressed in UBIAD1-knockout cells, increasing concentrations
In short: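 FIXgla-PC/HEK293 reporter cells with UBIAD1 knocked out by CRISPR-Cas9 were transiently transfected with UBIAD1 cDNA. Transfected cells were cultured with increasing concentrations of vitamin K analogue. FIXgla-PC carboxylation efficiency in the medium was then measured by ELISA, normalised to vitamin K1 as 100%.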

[19] = test system: naturally occurring VKOR mutations; details: cell-based functional study; cited from earlier work
[20] = test system: UBIAD1 (MK-4 production in HEK293 cells); assay: Conversion of vitamin K derivatives to MK-4 in FIXgla-PC/HEK293 cells; type: cell-based, human; details: 10 μM VK-K-COT plus 5 μM warfarin, 6 hours, HPLC
[21] = 1 μM vitamin K derivative as substrate, FIXgla-PC/HEK293

C/C(=C\CC1=C(Cl)C(=O)c2ccccc2C1=O)CCCC(C)CCCC(C)CCCC(C)C (stereo not shown) [Chloro-K]
anticoagulant effect in warfarin-resistant rats [1]: effective anticoagulant
antagonism of vitamin K [2]: potent antagonist of vitamin K

CC(C)=CCC/C(C)=C/CC/C(C)=C/CC/C(C)=C/CC1=C(C)C(=O)c2ccccc2C1=O [MK-4, menaquinone-4]
support of VKD carboxylation as substrate in UBIAD1-knockout cells [3]: can efficiently support VKD carboxylation

CC1=C(Cc2ccccc2)C(=O)c2ccccc2C1=O [VK-M-Ben]
carboxylation activity (vitamin K1 normalized to 100%) [4, 21]: 3%
carboxylation activity as substrate, in words [4, 21]: abolished carboxylation activity

CC1=C(CC2=CC=CC=CC=C2)C(=O)c2ccccc2C1=O [VK-M-COT]
carboxylation activity as substrate, in words [4, 21]: activity lower than the background activity (DMSO)
dose-response of VKD carboxylation on concentration titration ([4]; increasing concentrations of vitamin K derivative): inhibitory dose-response curve
GGCX vitamin K epoxidation activity [5]: inhibits GGCX activity for vitamin K epoxidation
reversal of inhibition of VKD carboxylation by vitamin K1 [6]: can be reversed equally with higher concentrations of vitamin K1
reduction of KO to vitamin K1 (HPLC) [7]: significantly decreased
IC50 [8]: 0.615 ± 0.101 µM
IC50 ([9]; read-out: IC50 ± standard deviation, VKOR A26P in DGKO cells, 5 μM KO, 24 hours): 0.487 ± 0.075 µM
IC50 [10]: 0.575 ± 0.132 µM
cytotoxicity (cell viability) [11]: not due to the cytotoxicity
inhibition of reporter-protein carboxylation, vitamin K1 as substrate [12]: inhibited reporter-protein carboxylation
reduction of vitamin K (production of KO, HPLC) [13]: significantly decreased
inhibition of reporter-protein carboxylation, KO as substrate ([14]; FIXgla-PC/HEK293, 5 μM KO, increasing concentrations): inhibited reporter-protein carboxylation
inhibition potency lower than warfarin (fold) ([14]; IC50 ratio to warfarin, FIXgla-PC/HEK293, 5 μM KO): ~ 20 fold
IC50 variation between warfarin-resistant VKOR mutations and wild-type VKOR ([15]; A26P, F55A, W59R, L128R, Y139F vs wild type): less than 3 fold
IC50 ([16]; read-out: IC50 ± standard deviation, VKOR F55A in DGKO cells, 5 μM KO, 24 hours): 0.249 ± 0.066 µM
IC50 [17]: 0.658 ± 0.054 µM

CC1=CC(=O)c2ccccc2C1=O [menadione]
VKD carboxylation activity after re-introduction of UBIAD1 [18]: regained VKD carboxylation activity
support of VKD carboxylation as substrate in UBIAD1-knockout cells [3]: unable to support reporter-protein carboxylation

CC1=C(C/C=C(\C)CCC[C@H](C)CCC[C@H](C)CCCC(C)C)C(=O)c2ccccc2C1=O [vitamin K1, phylloquinone]
support of VKD carboxylation as substrate in UBIAD1-knockout cells [3]: can efficiently support VKD carboxylation

CC(=O)CC(c1ccccc1)c1c(O)c2ccccc2oc1=O (stereo not shown) [warfarin, reference compound]
variation of warfarin resistance among naturally occurring VKOR mutations [19]: over 100 fold
reversal of inhibition of VKD carboxylation by vitamin K1 [6]: can be reversed equally with higher concentrations of vitamin K1
MK-4 epoxide in cells on VKOR inactivation [20]: MK-4 epoxide accumulated
increase of IC50 compared to wild-type VKOR ([9]; A26P vs wild type): 60 fold
IC50 ([14]; Homo sapiens, HEK293, 24 h, read-out: IC50 for VKD carboxylation): 0.0125 µM
effect of warfarin-resistant VKOR mutations on inhibition potency ([15]; all warfarin-resistant VKOR mutations tested vs wild type): up to 400 fold
increase of IC50 compared to wild-type VKOR ([16]; F55A vs wild type): 417 fold
